Laboratory results: ChEMBL document CHEMBL1142876, “Non-carboxylic analogues of arylpropionic acids: synthesis, anti-inflammatory activity and ulcerogenic potential” (Eur J Med Chem, 2007)

Columns and labels:
Rattus norvegicus [1] = assay: Antiinflammatory activity against carrageenan-induced paw edema in Albino rat at 200 mg/kg body weight, sc; assay type: functional; details: route subcutaneous
Outline: (§1)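 Rats from National Research Centre, acclimatised one week, 12 h light/dark, food and water ad libitum; groups of six. Right hind paw sub-plantar injection of 0.05 mL 1% carrageenan in saline. Drugs dissolved in DMSO, given subcutaneously; vehicle controls got DMSO. Paw volume measured before and 0.5, 1.5, 2, 3, 6, 8 h post-carrageenan; edema AUC by trapezoidal method, mean ± S.E.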

Rattus norvegicus [2] = assay: Antiinflammatory activity against carrageenan-induced paw edema in Albino rat at 30 mg/kg body weight, sc; assay type: functional; details: route subcutaneous; outline: as §1
Rattus norvegicus [3] = assay: Toxicity assessed as ulcerogenic effect in Albino rat at 30 mg/kg, po twice a day after 3 days; assay type: organism-based; set-up: dose 30 mg/kg, route oral; details: in vivo, 72 h
Outline: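 Male albino rats, 150–200 g, fasted 12 h (water ad libitum), six per group. Oral dosing in two equal doses of 30 mg/kg at 0 and 12 h for three successive days; controls received 1% gum acacia orally. Killed with diethyl ether 6 h after final dose; stomach opened along greater curvature, saline-washed, examined under 3× lens for hyperemia, haemorrhage or ulcer. % ulceration = ulcer-bearing animals/group total ×100.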

With `C[C@]12CCC(=O)C=C1CC[C@@H]1[C@@H]2[C@@H](O)C[C@@]2(C)[C@H]1CC[C@]2(O)C(=O)CO` [HYDROCORTISONE] the Activity (Rattus norvegicus [1]) was 73.39%.
`CC(c1ccc(-c2ccccc2)c(F)c1)c1nnc(Nc2cccc(Cl)c2)[nH]1` (centres undefined) showed an Activity (Rattus norvegicus [2]) of 69.65% and an Activity (Rattus norvegicus [3]) of 0%.
Work on `COc1ccc2c(c1)c(CC(=O)O)c(C)n2C(=O)c1ccc(Cl)cc1` [INDOMETHACIN] yielded an Activity (Rattus norvegicus [3]) of 100%.
`CC(C)Cc1ccc(C(C)C(=O)O)cc1` (centres undefined) [IBUPROFEN] was tested, and the Activity (Rattus norvegicus [2]) was 86.07%.
Molecule `CC(C)Cc1ccc(C(C)c2nnc(Nc3cccc(Cl)c3)[nH]2)cc1` (centres undefined) has an Activity (Rattus norvegicus [2]) of 70.86%.
Molecule `CC(c1ccc(-c2ccccc2)c(F)c1)c1nnc(Nc2ccc(Br)cc2)[nH]1` (centres undefined) has an Activity (Rattus norvegicus [2]) of 68.36% and an Activity (Rattus norvegicus [3]) of 0%.
`CC(C)Cc1ccc(C(C)c2nnc3sc(S)nn23)cc1` (centres undefined) showed an Activity (Rattus norvegicus [2]) of 72.1%.
`COc1ccc2cc(C(C)c3nnc(Nc4cccc(Cl)c4)[nH]3)ccc2c1` (centres undefined) gave an Activity (Rattus norvegicus [2]) of 66.8% and an Activity (Rattus norvegicus [3]) of 0%.
Work on `CC(C)Cc1ccc(C(C)c2nnc(Nc3ccc(Br)cc3)[nH]2)cc1` (centres undefined) yielded an Activity (Rattus norvegicus [2]) of 69.52% and an Activity (Rattus norvegicus [3]) of 33.3%.
With `COc1ccc2cc(C(C)c3nnc(Nc4ccc(Br)cc4)[nH]3)ccc2c1` (centres undefined) the Activity (Rattus norvegicus [2]) was 69.67%.
